An excerpt weighted towards active compounds, which were near 1% of everything screened.
RAD54 inh – inhibitors of human RAD54 branch migration, primary screen, biochemical, fluorescence, single point; DNA repair and recombination protein RAD54-like (Homo sapiens), Q92698; RAD54 Holliday junction branch migration, FAM/BHQ fluorescence; 360,000 compounds, 0.14% hits; inhibition, % at 10.4 µM;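 active means mean normalized replicate activity at least 40 and at least half of replicates scoring 40 or more; inconclusive means only one of the two criteria met; inactive means mean below 40 and under half of replicates reaching 40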;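 further: inhibitors cause a drop in the FAM fluorescence signal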
RAD52 inh – RAD52 DNA annealing inhibitors, primary screen, biochemical, FRET, single point, set 2; inhibition, % at 18.7 µM; DNA repair protein RAD52 homolog (Homo sapiens), P43351; recombinant RAD52 DNA annealing, FRET fluorescence; 360,000 compounds, 0.46% hits;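 active means every replicate showing at least 50% inhibition; inconclusive means mean inhibition at least 50% but not in every replicate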
CAL PDZ FP-1 – untagged CAL PDZ binding inhibitors, primary screen, biochemical, fluorescence polarization, HTS; purified CAL PDZ, TMR-peptide fluorescence polarization, 1 h; inhibition, % at 24.9 µM; 300,000 compounds, 0.92% hits;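 active means mean inhibition of at least 30% with at least half of replicates also reaching 30%; inconclusive means no clear call, values can overlap the other calls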
CAL PDZ FP-2 – CAL PDZ peptide-binding inhibitors, primary screen, biochemical, fluorescence polarization, Cer-tagged CAL PDZ, HTS; purified CAL PDZ, TMR-peptide fluorescence polarization, 1 h; inhibition, % at 20 µM; 330,000 compounds, 0.02% hits; AID 504414, 2011;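 active means highest replicate inhibition of at least 40%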
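Control set: unlabelled peptide and DMSO controls / Material: purified CerCALP PDZ construct / Timing: 1 h incubation at room temperature before polarization reading / Doses: 20 µM, one dose / Detection: fluorescence polarization (mP)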
ERp5 inh – inhibitors of ERp5-driven insulin aggregation, primary screen, biochemical, turbidity, absorbance 650 nm, single point. 350,000 compounds, 0.05% hits. Protein disulfide-isomerase A6 (Homo sapiens), Q15084. AID 651711, 2012. 90 min. inhibition, % at 9.99 µM;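 active means mean replicate inhibition above about 25%, with every replicate also reaching it, limit read from the data, passing the limit was not always enough; inconclusive means only one of those two criteria met; inactive means neither criterion met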
PDI turbidity – inhibitors of human PDI, primary screen, biochemical, turbidity, single point, plate reader; Protein disulfide-isomerase (Homo sapiens), P07237; PDI insulin aggregation turbidity, A650, 90 min; inhibition, % at 10 µM; 350,000 compounds, 0.052% hits; AID 588391, 2011;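 active means mean inhibition across replicates of 30% or more, whatever share of single replicates reach that level; inconclusive means mean inhibition below 30% while every single replicate reaches 30%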
Target sequence (P07237 whole entry, looked up): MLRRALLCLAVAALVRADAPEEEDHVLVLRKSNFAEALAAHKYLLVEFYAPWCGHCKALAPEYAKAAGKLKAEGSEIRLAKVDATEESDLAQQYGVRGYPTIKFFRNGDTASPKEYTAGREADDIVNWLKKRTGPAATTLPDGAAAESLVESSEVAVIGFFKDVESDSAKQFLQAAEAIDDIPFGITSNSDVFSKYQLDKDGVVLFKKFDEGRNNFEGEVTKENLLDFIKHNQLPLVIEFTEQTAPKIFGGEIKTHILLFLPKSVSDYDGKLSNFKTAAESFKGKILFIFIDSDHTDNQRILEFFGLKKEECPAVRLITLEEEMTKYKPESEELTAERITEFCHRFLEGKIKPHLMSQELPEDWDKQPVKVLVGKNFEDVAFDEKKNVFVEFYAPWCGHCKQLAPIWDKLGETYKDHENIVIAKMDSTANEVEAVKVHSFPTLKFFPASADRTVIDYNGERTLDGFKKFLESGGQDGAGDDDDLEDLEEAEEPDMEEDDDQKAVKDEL
Numbers stand for hits; - = inactive; ? = inconclusive; . = no result given; ! = a repeat was not active.

SMILES	RAD54 inh	RAD52 inh	CAL PDZ FP-1	CAL PDZ FP-2	ERp5 inh	PDI turbidity
C[C@@H]1CCCCO[C@@H](CN(C)C(=O)Nc2ccc3c(c2)OCO3)[C@@H](C)CN([C@@H](C)CO)C(=O)c2cc(NC(=O)c3ccccc3)ccc2O1	.	-	.	.	-	.
COc1cccc(C=Nc2ccc(N3CCOCC3)cc2)c1O	-	-	-	-	-	-
CC(C(=O)O)c1cccc(C(=O)c2ccccc2)c1 (centres undefined)	-	-	32	-	-	-
O=C(CSc1nnc(CNC(=O)c2ccco2)o1)Nc1ccc(F)cc1	-	-	57.2	-	-	-
O=C(Nc1ccccc1)Nc1nccs1	-	.	-	-	.	-
O=C(COc1ccc(Cl)cc1)Nc1cc(NC(=O)COc2ccc(Cl)cc2)cc(C(=O)O)c1	-	-	86	.	-	-
O=C(N/N=C/c1cc([N+](=O)[O-])ccc1O)C1CC1	-	-	79	-	-	-
COc1ccc(NC(=O)N2CCN(S(C)(=O)=O)CC2)c(OC)c1	.	-	38	-	-	-
CN1/C(=C/C(=O)c2cccs2)Sc2ccccc21	56	.	.	-	.	-
C[C@H]1CN([C@@H](C)CO)C(=O)c2cc(NC(=O)CCCCCC(=O)Nc3ccccc3N)ccc2O[C@@H]1CN(C)C(=O)Nc1cccc2ccccc12	.	-	.	.	-	.
COCCN(C(=O)CSc1nnc(-c2ccccc2F)n1C)c1c(N)n(Cc2ccccc2)c(=O)[nH]c1=O	-	-	45	-	-	-
Cc1ccccc1S(=O)(=O)N1C[C@@H]2N[C@H](C1)C2c1ccc(-c2ccc(C#N)cc2)cc1 (some centres undefined)	.	72!	.	.	-	.
COc1cccc(-c2ccc(C3[C@@H]4CN(S(=O)(=O)c5cccc(OC)c5)C[C@H]3N4)cc2)c1 (some centres undefined)	.	70!	.	.	-	.
Cc1cc(O)c(Sc2ccc(Cl)cc2)c(=O)[nH]1	.	-	55	-	-	-
Cc1cccc(-c2nc(N)nc(N)n2)c1	.	-	34	-	-	-
CCCC(=O)N1CC2(CN(C(=O)NC(C)C)C2)c2c(n(C)c3cc(OC)ccc23)[C@@H]1CO	.	-	.	.	-	.
CC(=O)c1cccc(CN2CCN(Cc3ccc(C)cc3)C(CCO)C2)c1 (centres undefined)	-	-	-	-	-	-
Cc1ccc(C)c(NC(=O)/C(C#N)=C/c2cn(CC(=O)NCc3ccco3)c3ccccc23)c1	.	-	44	-	-	-
CO[C@@H]1CN(C)C(=O)c2cc(NC(=O)c3ccccc3)ccc2OC[C@H](C)N(C(=O)CN(C)C)C[C@@H]1C	.	-	.	.	-	.
CCCNC(=O)[C@@H]1[C@@H](CO)[C@@H]2Cn3c(ccc(C4=CCCCC4)c3=O)[C@@H]2N1C(=O)c1cnccn1	-	-	.	.	-	.
O=C(C[C@H]1C=C[C@@H](NC(=O)c2ccc(F)cc2)[C@@H](CO)O1)NCCc1ccccc1	-	-	.	.	-	.
COc1ccc(-c2ccc3c(c2)[C@@H]2[C@@H](CCN2S(=O)(=O)c2ccc(F)cc2)[C@@H](CO)N3C)cc1	.	90.2	.	.	-	.
C#CCOCC1CN(c2ccccc2)C(=O)O1 (centres undefined)	-	-	.	.	-	-
Cc1ccc(-n2ncc3c2CCCC3NC(=O)CCc2c(C)noc2C)cc1C (centres undefined)	-	-	33.0	-	-	-
CC(=O)Oc1ccc(C2OC(=O)c3ccccc3N2C(C)=O)cc1 (centres undefined)	-	.	-	-	.	32
SMILES	RAD54 inh	RAD52 inh	CAL PDZ FP-1	CAL PDZ FP-2	ERp5 inh	PDI turbidity
Cc1ccccc1S(=O)(=O)N1C[C@@H]2N[C@H](C1)C2c1ccc(-c2ccc(C(=O)N(C)C)cc2)cc1 (some centres undefined)	.	-	.	.	-	.
COC(=O)c1ccc(COc2ccccc2/C=C(\C#N)C(=O)Nc2ccc(C)cc2)cc1	-	.	-	-	.	-
COc1ccc(NC(=O)Cc2c(F)c(F)c(F)c(F)c2F)cc1OC	-	-	-	-	-	-
O=C(C[C@@H]1CC[C@H]2[C@@H](COC[C@H](O)CN2S(=O)(=O)c2ccccc2)O1)NCc1ccc(-c2ccccc2)cc1	-	80	.	.	-	.
C[C@H]1CN([C@@H](C)CO)C(=O)Cc2cc(NS(=O)(=O)c3cn(C)cn3)ccc2O[C@@H]1CN(C)Cc1ccncc1	-	-	.	.	-	.
O=C(Nc1cccc(Cl)c1)N1[C@@H]2CNC[C@H]1C2c1ccc(/C=C/c2ccccc2)cc1 (some centres undefined)	.	60!	.	.	-	.
CO[C@@H]1CN(C)C(=O)c2cc(NS(=O)(=O)Cc3ccccc3)ccc2OC[C@@H](C)NC[C@H]1C	-	-	.	.	-	.
CC(=O)N1CC2(C1)[C@H](c1ccc(-c3ccc(C#N)cc3)cc1)[C@@H](CO)N2C(C)=O	.	-	.	.	-	.
CC(C)/C(=N\NC(=O)Nc1ccccc1)c1ccccc1	-	.	.	-	.	-
COc1ccc(OCCOc2ccc(S(=O)(=O)N3CCCC3)cc2C(N)=O)cc1	-	-	-	-	-	-
COc1ccc(-c2cn3cc([N+](=O)[O-])ccc3n2)cc1OC	.	-	60	-	-	-
Cc1ccc(CNC(=O)C(c2ccccc2)c2ccccc2)cc1	-	-	94	-	-	-
CC(=O)Nc1ccc(S(=O)(=O)NCCC(=O)Nc2cc(C)ccn2)cc1	.	-	30	-	-	-
COC(=O)C[C@@H]1C[C@@H]2c3cc(NC(=O)C4CCC4)ccc3O[C@@H]2[C@@H](CO)O1	-	-	.	.	-	.
CS(=O)(=O)Nc1ccc(C2=NN(C(=O)c3ccco3)C(c3ccco3)C2)cc1 (centres undefined)	-	-	32.6	-	-	-
CC(C)NC(=O)Nc1ccc2c(c1)C(=O)N([C@H](C)CO)C[C@@H](C)[C@@H](CN(C)C(=O)NC1CCCCC1)OCCCC[C@H](C)O2	-	-	.	.	-	.
CCOC(=O)C1=C(C)NC(C)=C(C(=O)OCC)C1c1ccco1	-	-	.	-	-	-
C[C@@H]1CN([C@H](C)CO)C(=O)c2cc(-c3cccc(F)c3)cnc2O[C@H]1CN(C)C(=O)C1CCCCC1	-	-	.	.	-	.
CCN(CC)c1ccc(/C=N/N2CCN(c3ccccn3)CC2)cc1	.	-	43	-	-	-
